≈ marks a conversion by molar mass, not a printed value. Calls of active or inactive are those of the source. The rule behind the calls is not given here.
Assays:
Plasmodium falciparum [1] = assay: Antimalarial activity against blood stage Plasmodium falciparum D6 assessed as [3H]-hypoxanthine uptake after 24 hrs by scintillation counting; format: functional, organism-based
Plasmodium falciparum [2] = assay: Antimalarial activity against blood stage Plasmodium falciparum TM91C235 assessed as [3H]-hypoxanthine uptake after 24 hrs by scintillation counting; format: functional, organism-based
[3] = Metabolic stability in mouse assessed as half life at 320 mg/kg, po by LC-MS/MS analysis; format: ADME, organism-based; parameters: dose 320 mg/kg, route oral; conditions: in vivo
[4] = Metabolic stability in human assessed as half life at 320 mg/kg, po by LC-MS/MS analysis; format: ADME, organism-based; parameters: dose 320 mg/kg, route oral
Plasmodium falciparum [5] = assay: Antimalarial activity against blood stage Plasmodium falciparum W2 assessed as [3H]-hypoxanthine uptake after 24 hrs by scintillation counting; format: functional, organism-based
Plasmodium berghei [6] = assay: Antimalarial activity against Plasmodium berghei […] mouse model assessed as delay in patency time at 160 mg/kg, po administered one day before infection, on day of infection and one day post infection; format: functional
Method in brief: (§1)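 Sporozoite-challenged exoerythrocytic mouse model using P. berghei. Compound ground and suspended in hydroxyethylcellulose with Tween 80 for oral dosing, given once daily for 3 consecutive days: day before, 4 h before, and day after sporozoite inoculation. Dose in (mg/kg)/day. Mice are scored for protection (causal prophylaxis) and for delay in patency.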

Plasmodium berghei [7] = assay: Antimalarial activity against Plasmodium berghei […] mouse model assessed as delay in patency time at 320 mg/kg, po administered one day before infection, on day of infection and one day post infection; format: functional; method in brief: as §1
Plasmodium berghei [8] = assay: Antimalarial activity against Plasmodium berghei […] mouse model assessed as causal prophylactic activity at 160 mg/kg, po administered one day before infection, on day of infection and one day post infection; format: functional, organism-based; parameters: dose 160 mg/kg; method in brief: as §1
[9] = Metabolic stability in mouse assessed as half life at 160 mg/kg, po by LC-MS/MS analysis; format: ADME, organism-based; parameters: dose 160 mg/kg, route oral
[10] = Metabolic stability in human assessed as half life at 160 mg/kg, po by LC-MS/MS analysis; format: ADME, organism-based; parameters: dose 160 mg/kg, route oral
Plasmodium cynomolgi [11] = assay: Antimalarial activity against Plasmodium cynomolgi infected in rhesus monkey assessed as delay in patency time at 1.78 mg/kg, po administered one day before infection, on day of infection followed by 1 day post infection; format: functional
Method in brief: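 Rhesus monkeys challenged with P. cynomolgi sporozoites. Oral dosing on days −1, 0 and 1 in HECT or MC vehicle, with dose in (mg/kg)/day. Read-out is the first day of patency and the delay in patency relative to vehicle-treated controls.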

[12] = Half life in po dosed rhesus monkey; format: ADME, organism-based, Macaca mulatta; conditions: in vivo
Rhesus monkey [13] = assay: Drug uptake in im dosed rhesus monkey measured after 24 hrs; format: ADME, organism-based, Macaca mulatta; conditions: in vivo
Rhesus monkey [14] = assay: Drug uptake in im dosed rhesus monkey assessed as 1-(3,4-dichlorophenyl)-2-(1-isopropyl-4,5-dioxo-4,5-dihydro-1H-imidazol-2-yl)guanidine measured after 24 hrs; format: ADME, organism-based, Macaca mulatta; conditions: in vivo
Rhesus monkey [15] = assay: Drug uptake in po dosed rhesus monkey measured after 24 hrs; format: ADME, organism-based, Macaca mulatta; conditions: in vivo
Rhesus monkey [16] = assay: Drug uptake in po dosed rhesus monkey assessed as 1-(3,4-dichlorophenyl)-2-(1-isopropyl-4,5-dioxo-4,5-dihydro-1H-imidazol-2-yl)guanidine measured after 24 hrs; format: ADME, organism-based, Macaca mulatta; conditions: in vivo
[17] = Half life in im dosed rhesus monkey; format: ADME, organism-based, Macaca mulatta; conditions: in vivo
Rhesus monkey [18] = assay: Drug uptake in rhesus monkey after 24 hrs relative to control; format: ADME, organism-based, Macaca mulatta; conditions: in vivo
Plasmodium berghei [19] = assay: Antimalarial activity against Plasmodium berghei […] mouse model assessed as causal prophylactic activity at 320 mg/kg, po administered one day before infection, on day of infection and one day post infection; format: functional, organism-based; parameters: dose 320 mg/kg
Method in brief: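 Sporozoite-inoculated P. berghei exoerythrocytic (EE) mouse model. Compound ground and suspended in hydroxyethylcellulose plus Tween 80 for oral dosing, given once daily for 3 consecutive days: day before, 4 h before, and day after sporozoite inoculation (days −1, 0, 1). Dose in (mg/kg)/day. Read-out is mice protected per group (causal prophylaxis) or delay in patency.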

Plasmodium cynomolgi [20] = assay: Antimalarial activity against Plasmodium cynomolgi infected in rhesus monkey assessed as time delayed in relapse of patency at 10 mg/kg/day, po administered for 7 days; format: functional
Method in brief: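 Rhesus monkeys that developed P. cynomolgi parasitemia in the prophylaxis test were used once parasitemia reached 5000 parasites/mm³. Oral chloroquine 10 (mg/kg)/day was given for 7 days, with test agent given alongside. Relapse was monitored. Monkeys with no relapse after 100 days were counted as radically cured. Relapsing controls were retreated with chloroquine and followed for a second relapse.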

Row | IC50 (Plasmodium falciparum [1]) [µg/mL] | IC50 (Plasmodium falciparum [2]) [µg/mL] | half-life [3] [min] | half-life [4] [min] | IC50 (Plasmodium falciparum [5]) [µg/mL] | half-life [9] [min] | half-life [10] [min] | SMILES | Time (Plasmodium berghei [7]) [days] | Activity (Plasmodium berghei [8]) | also measured
1 | 0.56 (≈ 1.31 µM) | 0.9 (≈ 2.1 µM) | > 60 | > 60 | 0.63 (≈ 1.47 µM) | – | – | CC(C)N/C(=N/C(=O)OC(C)(C)C)NC1=NC(=O)CN1c1cccc(Cl)c1Cl | – | – | –
2 | 2.86 (≈ 7.15 µM) | – | > 60 | 34.3 | 2.8 (≈ 7 µM) | – | – | CCOC(=O)/N=C(\NC1=NC(=O)CN1C(C)C)Nc1ccc(Cl)c(Cl)c1 | 2 | inactive | Time (Plasmodium berghei [6]): 2 days
3 | > 5 | > 5 | – | – | 2.2 (≈ 5.75 µM) | > 60 | > 60 | CC(C)N1CC(=O)N=C1N/C(=N/c1ccc(Cl)c(Cl)c1)N1CCCC1 | – | – | Time (Plasmodium berghei [6]): 2 days
4 | 4.65 (≈ 11.3 µM) | – | 13.5 | 40.5 | 4.87 (≈ 11.8 µM) | – | – | CC(C)N/C(=N\C(=O)C(C)(C)C)NC1=NC(=O)CN1c1ccc(Cl)c(Cl)c1 | 2 | – | Time (Plasmodium berghei [6]): 2 days
5 | 1.66 (≈ 3.51 µM) | 2.83 (≈ 5.98 µM) | – | – | 2.86 (≈ 6.04 µM) | 27.2 | 39.2 | CC(C)/N=C(\NC1=NC(=O)CN1c1ccc(Cl)c(Cl)c1)Nc1ccc(Cl)c(Cl)c1 | 1 | inactive | Activity (Plasmodium berghei [19]): inactive
6 | 0.78 (≈ 1.83 µM) | – | > 60 | 59.2 | 1.55 (≈ 3.64 µM) | – | – | CCC(CC)C(=O)/N=C(\NC1=NC(=O)CN1c1cccc(Cl)c1Cl)NC(C)C | 2 | – | –
7 | 3.42 (≈ 11.4 µM) | 3.31 (≈ 11 µM) | – | – | 2.57 (≈ 8.56 µM) | > 60 | > 60 | CN1CC(=O)N=C1NC(=N)Nc1ccc(Cl)c(Cl)c1 | – | inactive | –

Continued, compound first:

Row | SMILES | IC50 (Plasmodium falciparum [1]) [µg/mL] | IC50 (Plasmodium falciparum [2]) [µg/mL] | half-life [3] [min] | half-life [4] [min] | IC50 (Plasmodium falciparum [5]) [µg/mL] | half-life [9] [min] | half-life [10] [min] | Time (Plasmodium berghei [7]) [days] | Activity (Plasmodium berghei [8]) | also measured
8 | CC(C)N1CC(=O)N=C1N/C(=N\C(C)(C)C)Nc1ccc(Cl)c(Cl)c1 | 3 (≈ 7.81 µM) | 5.2 (≈ 13.5 µM) | – | – | 1.49 (≈ 3.88 µM) | 1.72 | 39.7 | – | inactive | –
9 | CC/N=C(\NC1=NC(=O)CN1c1ccc(Cl)c(Cl)c1)Nc1ccc(Cl)c(Cl)c1 | 2.6 (≈ 5.66 µM) | > 5 | – | > 60 | > 5 | > 60 | – | – | inactive | –
10 | CC(C)NC(=N)NC1=NC(=O)CN1c1cccc(Cl)c1Cl | 1.1 (≈ 3.35 µM) | 2.19 (≈ 6.67 µM) | 13.5 | 53.7 | 0.7 (≈ 2.13 µM) | – | – | – | – | –
11 | CC(C)N1CC(=O)N=C1N/C(=N/c1ccc(Cl)c(Cl)c1)N1CCCCC1 | > 5 | – | – | – | 1.98 (≈ 5 µM) | 18 | 28 | – | inactive | –
12 | COc1cc(NC(C)CCCN)c2ncccc2c1 (configuration not stated) [PRIMAQUINE] | – | – | – | – | – | – | – | – | – | Time (Plasmodium cynomolgi [11]): 5 days
13 | CC(C)N1C(=O)C(=O)NC1=NC(=NC(=O)OC(C)(C)C)Nc1ccc(Cl)c(Cl)c1 | – | – | – | – | – | – | – | – | – | half-life [12]: 534 min; Drug uptake (Rhesus monkey [13]): 96%; Drug uptake (Rhesus monkey [14]): 4%; Drug uptake (Rhesus monkey [15]): 86%; Drug uptake (Rhesus monkey [16]): 4%; half-life [17]: 70.5 h; Ratio (Rhesus monkey [18]): 10
14 | CCN(CC)CCCC(C)Nc1ccnc2cc(Cl)ccc12 (configuration not stated) [CHLOROQUINE] | – | – | – | – | – | – | – | – | – | Time (Plasmodium cynomolgi [20]): 11 days
15 | CCC(CC)C(=O)/N=C(\NC1=NC(=O)CN1C(C)C)Nc1ccc(Cl)c(Cl)c1 | 0.06 (≈ 0.141 µM) | 0.16 (≈ 0.375 µM) | 5 | 14 | 0.09 (≈ 0.211 µM) | – | – | 3 | inactive | Time (Plasmodium berghei [6]): 2 days
